Activity and inhibition data for one compound are collected here from ChEMBL document CHEMBL1155469, “Peptide nucleic acids conjugated to short basic peptides show improved pharmacokinetics and antisense activity in adipose tissue” (J Med Chem, 2010).

Active and inactive are the calls of the source. The calls are words filed in the database; no cut-off is given here.

Data set [1] deals with Mus musculus. Kind of data set: Acute toxicity in Balb/C mouse assessed as change in body weight at 37 mg/kg, ip administered thrice a week for 2 weeks measured 48 hrs after last dose. In kind it is organism-based. Also noted: dose 37 mg/kg, route intraperitoneal. The note with it: in vivo. The procedure, abridged:
(§1)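 Male Balb/c mice aged 6–8 weeks, n=4 per group, dosed i.p. with compound suspended in PBS and filter sterilized, 10 ul/g body weight. Body weight tracked throughout the live phase. Under isoflurane anaesthesia, terminal cardiac-puncture bleed; serum taken for transaminases and other chemistries. Sacrifice by cervical dislocation 48 h after last dose, with liver and spleen weighed at necropsy. Kidneys examined by histopathology.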

In data set [2] the test system is Mus musculus. Kind of data set: Acute toxicity in Balb/C mouse assessed as change in organ weight at 25 mg/kg, ip administered BID for 5 days measured 48 hrs after last dose. Set-up: dose 25 mg/kg, route intraperitoneal. In kind it is organism-based. The note with it: in vivo. The procedure, abridged:
as §1

Data set [3] relates to Mus musculus. Description: Acute toxicity in Balb/C mouse assessed as change in organ weight at 37 mg/kg, ip administered thrice a week for 2 weeks measured 48 hrs after last dose. The format is organism-based. The settings on record: in vivo. Set-up: dose 37 mg/kg, route intraperitoneal. The procedure, abridged: as §1
The test system of data set [4] is Mus musculus. Kind of data set: Inhibition of PTEN expression in Balb/C mouse liver at 10 to 40 mg/kg, ip administered thrice a week for 2 weeks measured 48 hrs after last dose by Western blot analysis. The format is functional, organism-based. The procedure, abridged: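 Male Balb/c mice, 6–8 wk, n=4/group, dosed i.p. in PBS 3x/wk for 2 wk and killed 48 h after the last dose. Tissue was homogenized in RIPA buffer with protease inhibitors, and protein was measured by Lowry assay. Lysates were run on 10% PAGE and blotted to PVDF. Blots were probed with rabbit anti-PTEN (1:1000) and HRP anti-rabbit (1:2500), with ECL detection.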

In data set [5] the test system is Mus musculus. Kind of data set: Toxicity in Balb/C mouse assessed as change in serum triglyceride levels at 10 to 40 mg/kg, ip administered thrice a week for 2 weeks measured 48 hrs after last dose. In kind it is organism-based. The settings on record: in vivo. Also noted: dose 10-40 mg/kg, route intraperitoneal. The procedure, abridged:
(§2)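 Male Balb/c mice, 6–8 wk, n=4/group, received compound i.p. in PBS (10 ul/g) 3x/wk for 2 wk. Body weight was monitored throughout. At 48 h after the last dose, mice were anesthetized with isoflurane and bled by cardiac puncture. Serum AST, ALT, BUN, bilirubin, glucose and triglycerides were compared with the saline group. ALT rise below 2x normal was counted as absent.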

Data set [6] relates to Mus musculus. Kind of data set: Toxicity in Balb/C mouse assessed as change in serum glucose levels at 10 to 40 mg/kg, ip administered thrice a week for 2 weeks measured 48 hrs after last dose. In kind it is organism-based. Set-up: dose 10-40 mg/kg, route intraperitoneal. The note with it: in vivo. The procedure, abridged: as §2
The subject of data set [7] is Mus musculus. Description: Inhibition of PTEN expression in Balb/C mouse kidney assessed as reduction of full length transcript at 40 mg/kg, ip administered thrice a week for 2 weeks measured 48 hrs after last dose […]. The format is functional. Also noted: scale not given: the % may be the effect or the level left. The note with it: route intraperitoneal.
The subject of data set [8] is Mus musculus. Description: Acute toxicity in Balb/C mouse assessed as change in serum chemistry at 25 mg/kg, ip administered BID for 5 days measured 48 hrs after last dose. The format is organism-based. Also noted: dose 25 mg/kg, route intraperitoneal. The settings on record: in vivo. In a few lines:
as §1

Data set [9] concerns Mus musculus. Kind of data set: Acute toxicity in Balb/C mouse assessed as change in serum chemistry at 37 mg/kg, ip administered thrice a week for 2 weeks measured 48 hrs after last dose. Set-up: dose 37 mg/kg, route intraperitoneal. The settings on record: in vivo. The format is organism-based. The procedure, abridged:
as §1

In data set [10] the test system is Mus musculus. Description: Toxicity in Balb/C mouse assessed as change in blood urea nitrogen levels at 10 to 40 mg/kg, ip administered thrice a week for 2 weeks measured 48 hrs after last dose. Also noted: dose 10-40 mg/kg, route intraperitoneal. The settings on record: in vivo. In kind it is organism-based. In a few lines: as §2
Data set [11] deals with Mus musculus. Description: Inhibition of PTEN expression in ip dosed Balb/C mouse white adipose tissue assessed as reduction of full length transcript administered thrice a week for 2 weeks measured 48 hrs after last dose […]. In kind it is functional, organism-based. (In western blotting, separated proteins are transferred to a membrane and probed.)

Data set [12] relates to Mus musculus. Kind of data set: Inhibition of PTEN expression in Balb/C mouse kidney assessed as upregulation of isoform lacking exon at 40 mg/kg, ip administered thrice a week for 2 weeks measured 48 hrs after last dose […]. Also noted: scale not given: the % may be the effect or the level left. The note with it: route intraperitoneal. In kind it is functional.

Data set [13] deals with Mus musculus. Kind of data set: Toxicity in Balb/C mouse assessed as change in serum bilirubin levels at 10 to 40 mg/kg, ip administered thrice a week for 2 weeks measured 48 hrs after last dose. In kind it is organism-based. Set-up: dose 10-40 mg/kg, route intraperitoneal. The settings on record: in vivo. In a few lines: as §2
Data set [14] relates to Mus musculus. Description: Toxicity in Balb/C mouse assessed as change in serum AST levels at 10 to 40 mg/kg, ip administered thrice a week for 2 weeks measured 48 hrs after last dose. The note with it: in vivo. Set-up: dose 10-40 mg/kg, route intraperitoneal. The format is organism-based. The procedure, abridged: as §2
Data set [15] concerns Mus musculus. Description: Toxicity in Balb/C mouse assessed as change in serum ALT levels at 10 to 40 mg/kg, ip administered thrice a week for 2 weeks measured 48 hrs after last dose. The format is organism-based. Set-up: dose 10-40 mg/kg, route intraperitoneal. The note with it: in vivo. In a few lines:
as §2

The test system of data set [16] is Mus musculus. Kind of data set: Toxicity in Balb/C mouse assessed as change in body weight at 10 to 40 mg/kg, ip administered thrice a week for 2 weeks measured 48 hrs after last dose. In kind it is organism-based. Set-up: dose 10-40 mg/kg, route intraperitoneal. The settings on record: in vivo. In a few lines:
as §2

The test system of data set [17] is Mus musculus. Kind of data set: Acute toxicity in Balb/C mouse assessed as change in body weight at 25 mg/kg, ip administered BID for 5 days measured 48 hrs after last dose. The format is organism-based. Also noted: dose 25 mg/kg, route intraperitoneal. The note with it: in vivo. The procedure, abridged: as §1
For data set [18], the system named is Mus musculus. Kind of data set: Inhibition of PTEN expression in ip dosed Balb/C mouse white adipose tissue assessed as upregulation of isoform lacking exon administered thrice a week for 2 weeks measured 48 hrs after last dose […]. In kind it is functional, organism-based.
Data set [19] has as its system Mus musculus. Kind of data set: Toxicity in Balb/C mouse assessed as increase in spleen weight at 40 mg/kg, ip administered thrice a week for 2 weeks measured 48 hrs after last dose. The settings on record: in vivo. Set-up: dose 40 mg/kg, route intraperitoneal. In kind it is organism-based. The procedure, abridged:
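Male Balb/c mice, 6–8 wk, n=4/group, were dosed i.p. in PBS 3x/wk for 2 wk at 40 mg/kg. They were killed by cervical dislocation 48 h after the last dose. Spleen weight was taken at necropsy and compared with the saline-treated group.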

`Cc1cn(CC(=O)N(CCNC(=O)CN(CCNC(=O)[C@H](CCCCN)N(CCNC(=O)[C@H](CCCCN)NC(=O)[C@H](CCCCN)NC(=O)[C@H](CCCCN)NC(=O)[C@H](CCCCN)NC(=O)[C@H](CCCCN)NC(=O)[C@H](CCCCN)NC(=O)[C@H](CCCCN)NC(=O)[C@@H](N)CCCCN)C(=O)Cn2cc(C)c(=O)[nH]c2=O)C(=O)Cn2ccc(N)nc2=O)CC(=O)NCCN(CC(=O)NCCN(CC(=O)NCCN(CC(=O)NCCN(CC(=O)NCCN(CC(=O)NCCN(CC(=O)NCCN(CC(=O)NCCN(CC(=O)NCCN(CC(=O)NCCN(CC(=O)NCCN(CC(=O)NCCN(CC(=O)NCCN(CC(=O)N[C@@H](CCCCN)C(N)=O)C(=O)Cn2cnc3c(N)ncnc32)C(=O)Cn2ccc(N)nc2=O)C(=O)Cn2cnc3c(N)ncnc32)C(=O)Cn2cc(C)c(=O)[nH]c2=O)C(=O)Cn2ccc(N)nc2=O)C(=O)Cn2cc(C)c(=O)[nH]c2=O)C(=O)Cn2cnc3c(N)ncnc32)C(=O)Cn2ccc(N)nc2=O)C(=O)Cn2cnc3c(N)ncnc32)C(=O)Cn2ccc(N)nc2=O)C(=O)Cn2cnc3c(=O)[nH]c(N)nc32)C(=O)Cn2cnc3c(N)ncnc32)C(=O)Cn2ccc(N)nc2=O)c(=O)[nH]c1=O`: the Activity entry with Mus musculus [1] is recorded as “Non-toxic”; in the data set on Mus musculus [2], “Non-toxic”; in the data set on Mus musculus [3], “Non-toxic”; in the data set with Mus musculus [5] it was “Non-toxic”; in the data set with Mus musculus [6], “Non-toxic”; with Mus musculus [7] it was 70%. The Activity entry in the data set with Mus musculus [8] was “Non-toxic”; with Mus musculus [9], “Non-toxic”; in the data set with Mus musculus [10], “Non-toxic”; in the data set with Mus musculus [11], “Dose-dependent effect”; in the data set on Mus musculus [12], 185%; with Mus musculus [13], “Non-toxic”. Besides, the Activity entry in the data set with Mus musculus [14] was “Non-toxic”; in the data set with Mus musculus [15], “Non-toxic”; in the data set with Mus musculus [16], “Non-toxic”; in the data set with Mus musculus [17], “Non-toxic”; with Mus musculus [18] it was “Dose-dependent effect”; in the data set on Mus musculus [19], 145%. In addition, the inhibition result in the data set on Mus musculus [4] is “inactive”.
